The results in this text go back to ChEMBL document CHEMBL4219084, “Design, synthesis and biological assessment of N-adamantyl, substituted adamantyl and noradamantyl phthalimidines for nitrite, TNF-α and angiogenesis inhibitory activities” (Bioorg Med Chem, 2018).

The species entered for data set [1] is Danio rerio. Kind of data set: Antiangiogenic activity in 24 hrs post fertilized zebra fish embryo harboring fli1:EGFP assessed as number of intersegmental vessel at 5 ug/ml after 24 hrs by fluorescence microscopic analysis. It is filed as functional. The method in brief:
(§1)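 fli1:EGFP transgenic zebrafish embryos, identified by fluorescence, manually dechorionated at 24 h post fertilization and placed in plates with compound diluted in tank water, vehicle controls alongside. After 24 h exposure, embryos anaesthetized with 0.1% tricaine and intersegmental vessels scored for length (µm) and number. Values given as mean ± S.E.M.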

Data set [2] has as its system RAW264.7. Kind of data set: Antiinflammatory activity in mouse RAW264.7 cells assessed as reduction in LPS-induced nitrite production by measuring nitrite levels at 30 uM pretreated for 1 hr followed by LPS-challenge measured after 20 to 24 hrs by Griess assay relative to control. It is filed as functional. Also on record: scale not given: the % may be the effect or the level left. The method in brief: (§2)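 RAW 264.7 cells in DMEM with 10% FBS and penicillin/streptomycin, 37 °C, 5% CO2, seeded at 200×10^3 per well in 24-well plates. Media replaced at 24 h. Compound in DMSO (0.5% final) added 2 h later, then LPS 60 ng/ml 1 h after that. Media collected 20–24 h after LPS. 3–4 wells per concentration, expressed as % of DMSO vehicle control (mean ± SE).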
On the technique in general: The Griess reaction detects nitrite, a stable product of nitric oxide.

The species named for data set [3] is Danio rerio. Kind of data set: Antiangiogenic activity in 24 hrs post fertilized zebra fish embryo harboring fli1:EGFP assessed as intersegmental vessel length at 5 ug/ml after 24 hrs by fluorescence microscopic analysis. It is filed as functional. The method in brief:
as §1

Data set [4] deals with RAW264.7. Kind of data set: Antiinflammatory activity in mouse RAW264.7 cells assessed as reduction in LPS-induced TNFalpha production by measuring TNFalpha levels at 30 uM pretreated for 1 hr followed by LPS-challenge measured after 20 to 24 hrs by ELISA relative to control. It is filed as functional. Also on record: scale not given: the % may be the effect or the level left. The procedure, abridged:
as §2
For orientation: ELISA stands for enzyme-linked immunosorbent assay.

For data set [5], the species on record is Danio rerio. Kind of data set: Toxicity in 24 hrs post fertilized zebra fish embryo harboring fli1:EGFP at >5 ug/ml. It is filed as organism-based. The note with it: zebrafish, in vivo.
The nature of data set [6]: Cytotoxicity against LPS-induced mouse RAW264.7 cells assessed as cell viability at 30 uM pretreated for 1 hr followed by LPS-challenge measured after 20 to 24 hrs by CellTiter 96 aqueous non-radioactive cell proliferation assay. It counts as cell-based. To be noted: LPS-induced RAW264.7 cells, read-out: Activity. The procedure, abridged: as §2
Data set [7] is filed under the species Danio rerio. Briefly: Antiangiogenic activity in 24 hrs post fertilized zebra fish embryo harboring fli1:EGFP assessed as number of intersegmental vessel at 10 ug/ml after 24 hrs by fluorescence microscopic analysis. It is filed as functional. The method in brief:
as §1

Data set [8] is filed under the species Danio rerio. Briefly: Antiangiogenic activity in 24 hrs post fertilized zebra fish embryo harboring fli1:EGFP assessed as intersegmental vessel length at 10 ug/ml after 24 hrs by fluorescence microscopic analysis. It counts as functional. The method in brief: as §1
The species entered for data set [9] is Danio rerio. Briefly: Antiangiogenic activity in 24 hrs post fertilized zebra fish embryo harboring fli1:EGFP assessed as intersegmental vessel length after 24 hrs by fluorescence microscopic analysis. It counts as functional, organism-based. The method in brief: as §1
The species named for data set [10] is Danio rerio. Briefly: Toxicity in 24 hrs post fertilized zebra fish embryo harboring fli1:EGFP at >50 ug/ml. It is filed as organism-based. The note with it: zebrafish, in vivo.
Data set [11] is described as follows: Solubility of the compound in DMEM media at 30 uM. It is filed as physicochemical.

For `O=C1c2cccc([N+](=O)[O-])c2CN1C1C2CC3CC(C2)CC1C3` (stereo not drawn), the Activity is reported as 14.6 in the data set filed under Danio rerio [1]; 9.2% with RAW264.7 [2]; 48.2 um in the data set filed under Danio rerio [3]; 65% in the data set on RAW264.7 [4]; “Toxic” in the data set filed under Danio rerio [5]. For the same compound, in data set [6], the viability at 30 µM turned out to be 82%.

Take `CC(N1Cc2c(cccc2[N+](=O)[O-])C1=O)C12CC3CC(CC(C3)C1)C2` (stereo not drawn): the values for the Activity in the data set on RAW264.7 [2] and in the data set on RAW264.7 [4] were 35% and 72%, respectively. Further, in [6], the viability at 30 µM was 81%.

On to `O=C1c2ccccc2CN1CC12CC3CC(CC(C3)C1)C2`, for which the Activity with RAW264.7 [2] is on record as 50%; in the data set listed under Danio rerio [7], 18.2; in the data set listed under Danio rerio [8], 83.1 um; in the data set on RAW264.7 [4] it was 59%. Further, the viability at 30 µM in data set [6] is 81%.

On to `O=C1c2ccccc2CN1C1C2CC3CC(C2)CC1C3` (stereo not drawn), for which the Activity in the data set on RAW264.7 [2] was 62%; in the data set with RAW264.7 [4] it was 58%. In addition, the viability at 30 µM in [6] is 75%.

Consider `Nc1cccc2c1CN(C1C3CC4CC(C3)CC1C4)C2=O` (stereo not drawn), for which the Activity was 72% in the data set with RAW264.7 [2]; 14 in the data set filed under Danio rerio [7]; “Dose-dependent effect” in the data set listed under Danio rerio [9]; 42.1 um in the data set filed under Danio rerio [8]; 101% in the data set on RAW264.7 [4]; “Toxic” in the data set listed under Danio rerio [10]. For the same compound, the viability at 30 µM in [6] worked out at 99%.

Regarding `CC(N1Cc2ccccc2C1=O)C12CC3CC(CC(C3)C1)C2` (stereo not drawn), the figures for the Activity with RAW264.7 [2] and in the data set on RAW264.7 [4] were 52% and 55%, respectively. Also, the viability at 30 µM in data set [6] is 82%.

As for `O=C1c2ccccc2CN1C12CC3CC(CC(O)(C3)C1)C2`, the Activity with RAW264.7 [2] came to 101%; in the data set listed under Danio rerio [7], 19.5; in the data set filed under Danio rerio [8], 105.1 um; in the data set with RAW264.7 [4] it was 80%. The viability at 30 µM in data set [6] stood at 98%.

`O=C1c2cccc([N+](=O)[O-])c2CN1C12CC3CC(CC(C3)C1)C2`: in [11], the solubility entry is reported as “Insoluble”. Also, the Activity with RAW264.7 [2] is 40%; in the data set on RAW264.7 [4], 86%. Besides, the viability at 30 µM in data set [6] turned out to be 114%.

For `O=C1c2ccccc2CN1C12CC3CC(CC1C3)C2`, the Activity with RAW264.7 [4] is given as 52%. The viability at 30 µM in [6] turned out to be 74%.

As to `S=C1c2ccccc2CN1C12CC3CC(CC1C3)C2`, the solubility result in data set [11] is listed as “Insoluble”. In addition, the Activity in the data set on RAW264.7 [4] is on record as 85%. The viability at 30 µM in data set [6] amounted to 94%.

Turning to `O=C1c2cccc([N+](=O)[O-])c2CN1C12CC3CC(CC(O)(C3)C1)C2`, the Activity was determined as 94% with RAW264.7 [2] and 91% in the data set with RAW264.7 [4]. The viability at 30 µM in data set [6] turned out to be 107%.

For `CC(N1Cc2c(cccc2[N+](=O)[O-])C1=S)C12CC3CC(CC(C3)C1)C2` (stereo not drawn), the Activity is 11.5% in the data set with RAW264.7 [2], 22 in the data set filed under Danio rerio [7], 86.4 um in the data set listed under Danio rerio [8] and 96% in the data set with RAW264.7 [4]. Also, in data set [6], the viability at 30 µM turned out to be 83%.

On to `CC(N1Cc2ccccc2C1=S)C12CC3CC(CC(C3)C1)C2` (stereo not drawn), for which, in data set [11], the solubility result is listed as “Insoluble”. The Activity worked out at 52% with RAW264.7 [2] and 90% in the data set with RAW264.7 [4]. For the same compound, the viability at 30 µM in data set [6] came to 84%.

Consider `O=C1c2cccc([N+](=O)[O-])c2CN1C12CC3CC(CC1C3)C2`, for which the Activity in the data set on RAW264.7 [2] was 49%; in the data set listed under Danio rerio [7] it was 8.6; in the data set listed under Danio rerio [9] it was “Dose-dependent effect”; in the data set filed under Danio rerio [8], 42.8 um; with RAW264.7 [4], 90%; in the data set filed under Danio rerio [10] it was “Toxic”. In [6], the viability at 30 µM amounted to 92%.

For the compound `O=C1c2cccc([N+](=O)[O-])c2CN1CC12CC3CC(CC(C3)C1)C2`, the Activity amounted to 55% with RAW264.7 [2] and 77% in the data set with RAW264.7 [4]. The viability at 30 µM in data set [6] is 92%.
